An excerpt weighted towards active compounds, which were near 2.4% of everything screened.
IMP-1 inh – IMP-1 metallo-beta-lactamase inhibitors, primary screen, biochemical, epi-absorbance readout, Pseudomonas aeruginosa enzyme; metallo-beta-lactamase IMP-1 (Pseudomonas aeruginosa); purified IMP-1, nitrocefin hydrolysis, epi-absorbance fluorescence; inhibition, % at 5.6 µM; actives 0.45% (n = 290,000); AID 1556, 2009;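 active means inhibition above the mean plus 3 SD of all compounds in the same screening run, cut at about 4.5% in these data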
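System: Purified recombinant IMP-1 metallo-beta-lactamase enzyme | Measured by: Fluorescence quenching readout, ex 480/em 530 nm | Replication: Singlicate | Incubation: 15 min preincubation plus 25 min reaction at 25 °C | Evaluation: Percent inhibition from optical density relative to buffer-blank wells | Benchmarks: DMSO with and without IMP-1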
PfM18AAP inh – PfM18AAP inhibitors, malaria aminopeptidase, primary screen, biochemical, QFRET, recombinant enzyme; M18 aspartyl aminopeptidase (Plasmodium falciparum 3D7); AID 1822, 2009; inhibition, % at 7.35 µM; actives 1.2% (n = 290,000); H-Glu-NHMec fluorogenic cleavage;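 active means inhibition above the campaign mean inhibition over all tested compounds plus 3 SD, cut at about 28% in these data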
VIM-2 inhibitor – VIM-2 metallo-beta-lactamase inhibitors, primary screen, biochemical, epi-absorbance readout, Pseudomonas aeruginosa enzyme; inhibition, % at 5.6 µM; actives 0.89% (n = 290,000); purified VIM-2, nitrocefin hydrolysis, epi-absorbance fluorescence;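 active means inhibition above the mean of all tested compounds plus 3 SD, cutoff set per screening run, cut at about 7.5% in these data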;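 further: red hydrolysis product quenches plate fluorescence so inhibitors raise well fluorescence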
sPLA2-III inh – human group III sPLA2 inhibitors, primary screen, biochemical, QFRET, BODIPY PC-A2 liposome substrate; QFRET BODIPY PC-A2 liposome hydrolysis, fluorescence; Group 3 secretory phospholipase A2 (Homo sapiens), Q9NZ20; actives 0.56% (n = 370,000); inhibition, % at 12.2 µM;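 active means inhibition above mean plus 3 SD of compounds lying within the high and low control bounds, cut at about 19% in these data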
Target sequence (Q9NZ20 whole entry, looked up): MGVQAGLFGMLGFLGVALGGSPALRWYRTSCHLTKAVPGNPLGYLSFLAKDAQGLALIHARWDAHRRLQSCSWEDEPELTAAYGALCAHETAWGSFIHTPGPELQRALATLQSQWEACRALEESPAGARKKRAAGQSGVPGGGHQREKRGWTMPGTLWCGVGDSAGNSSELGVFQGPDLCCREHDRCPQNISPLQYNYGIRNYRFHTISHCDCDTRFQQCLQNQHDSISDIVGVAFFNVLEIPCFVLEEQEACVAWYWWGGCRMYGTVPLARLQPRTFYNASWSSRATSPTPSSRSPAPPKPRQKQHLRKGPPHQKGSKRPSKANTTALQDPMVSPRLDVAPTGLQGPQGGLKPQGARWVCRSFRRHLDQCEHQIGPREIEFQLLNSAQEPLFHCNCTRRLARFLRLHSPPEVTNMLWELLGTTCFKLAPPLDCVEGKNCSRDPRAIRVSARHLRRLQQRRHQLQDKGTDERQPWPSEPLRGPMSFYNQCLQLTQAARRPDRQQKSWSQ
hGIII sPLA2 conf – human group III sPLA2 inhibitors, confirmation, biochemical, QFRET, triplicate; shares compounds with sPLA2-III inh; recombinant hGIII-sPLA2, BODIPY PC-A2 QFRET fluorescence; inhibition, % at 12.2 µM; actives 34% (n = 2,000); AID 743280, 2014;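 active means mean inhibition across triplicates above the hit cutoff set in the earlier primary screen, cut at about 19% in these data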
BODIPY interf – 535nm fluorescence optical interference, confirmation, artefact control for HGIII-sPLA2 inhibitor project, biochemical, QFRET; shares compounds with sPLA2-III inh; BODIPY FL product fluorescence interference; inhibition, % at 12.2 µM; actives 8.5% (n = 2,000);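 active means average inhibition above the solvent-only control mean plus 3 SD, cut at about 6% in these data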
BODIPY interf DR – 535nm fluorescence optical interference, dose response, artefact control for HGIII-sPLA2 inhibitor project, biochemical, QFRET; 240 tested, under 10 active; IC50, µM; AID 743455, 2014; BODIPY FL product fluorescence interference, cell-free; shares compounds with sPLA2-III inh;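 active means IC50 at or below 10 µM; inactive means IC50 above 10 µM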
Numbers stand for hits; i = inactive; nt = not tested or not shown.

SMILES	IMP-1 inh	PfM18AAP inh	VIM-2 inhibitor	sPLA2-III inh	hGIII sPLA2 conf	BODIPY interf	others
Cc1cccc(CSCC(=O)N2CCN(S(=O)(=O)c3ccccc3C#N)CC2)c1	nt	nt	nt	i	nt	nt
Brc1ccc(C=Nc2ccc3c(c2)OCCOCCOCCO3)s1	i	i	i	24	i	i
CC1=CC(C)(C)NC(=S)N1c1cccc2ccccc12	i	i	i	20	31	i	BODIPY interf DR=i
CCCCNC(=O)CN(c1cccc(F)c1)S(C)(=O)=O	i	i	i	i	nt	nt
CCCCN(C)S(=O)(=O)c1cc2c(cc1Br)CCN2C(=O)C1CC1	nt	nt	nt	i	nt	nt
O=C(COc1cc2oc(=O)cc(-c3ccccc3)c2cc1Cl)NCc1ccccn1	i	i	i	i	nt	nt
COc1cccc(CNC(=O)[C@H]2CCCN2C(=O)[C@H]2CCCN2C(=O)c2cccc(F)c2)c1	nt	nt	nt	i	nt	nt
Oc1ccc(Oc2ccccc2F)c2cccnc12	nt	nt	nt	25.4	26.0	i
Cn1c(C(=O)NCCN2CCN(Cc3ccccc3)CC2)cc2c(=O)n(C)c3ccccc3c21	nt	nt	nt	i	nt	nt
O=C1Nc2ccccc2N(C(=O)c2ccc3ccccc3c2)C1c1nc2ccccc2[nH]1 (centres undefined)	nt	nt	nt	i	nt	nt
Cc1ccccc1NC(=S)NNc1ncc(C(F)(F)F)cc1Cl	i	i	i	i	nt	nt
CC(C)n1c(=S)[nH]c2scc(-c3cccs3)c2c1=O	i	i	i	23	48	9.6
CC(C)C(N)c1csc(Nc2ccc(C(F)(F)F)cn2)n1 (centres undefined)	nt	nt	nt	22.6	i	i
COc1cccc(/C=N/NC(=S)Nc2cccnc2)c1	i	i	i	i	nt	nt
Cc1cccc(C)c1NC(=O)C(c1ccc(-c2ccccc2)cc1)n1c(=O)c(-c2ccco2)nc2ccccc21 (centres undefined)	nt	nt	nt	20.3	i	i
C=CCN1C(=O)/C(=C2/Sc3ccc(OC)cc3N2C)SC1=Nc1ccccc1	i	i	i	94	i	i
COC(=O)[C@H](C)N(Cc1cn(Cc2ccccc2)nn1)S(=O)(=O)c1ccccc1Br	nt	nt	nt	i	nt	nt
CC1CC(=O)C(C(C2=C(O)CC(C)CC2=O)c2ccccc2)=C(O)C1 (centres undefined)	nt	nt	nt	i	nt	nt
COc1cc(/C=N/n2nnnc2N)ccc1OCc1c(C)no[n+]1[O-]	i	i	i	i	nt	nt
COc1ccc(-c2noc(CCC(=O)Nc3cccc(C(=O)NC4CC4)c3)n2)cc1OC	nt	nt	nt	i	nt	nt
CN(Cc1ccccc1)C(=O)c1c[nH]c2ccc(S(=O)(=O)N3CCOCC3)cc2c1=O	i	i	i	19.6	i	i
COc1ccc(/C=N/N(C)C2=NS(=O)(=O)c3ccccc32)cc1	i	i	i	i	nt	nt
COc1ccc2c(c1)C1C=CCC1C(c1cc3c(cc1Br)OCO3)N2 (centres undefined)	i	i	i	20	34	8.9
CCCC(CCC)C(=O)Oc1cc(C)[nH]c(=O)c1[N+](=O)[O-]	i	i	i	i	nt	nt
CCN(CC)CCOC(=O)c1ccccc1Br	i	i	i	i	nt	nt
SMILES	IMP-1 inh	PfM18AAP inh	VIM-2 inhibitor	sPLA2-III inh	hGIII sPLA2 conf	BODIPY interf	others
COc1cccc(CNC(=O)[C@H]2CCCN2C(=O)[C@H]2CCCN2C(=O)c2ccc(C)cc2)c1	nt	nt	nt	22	i	i
NNC(=S)NCc1ccc2c(c1)OCO2	i	i	i	20.0	i	i
O=C1NC(=S)N/C1=C\c1cccc([N+](=O)[O-])c1	i	i	i	20	i	i
COC(=O)[C@]12C[C@H](CC(=O)N3CCOCC3)C(=O)N(Cc3ccc(Cl)cc3Cl)C1=C[C@H](C1CCCC1)O[C@@H]2C	nt	nt	nt	77	i	i
CCNC1CCS(=O)(=O)C1 (centres undefined)	i	i	i	22	i	i
COC(=O)C(NC(=O)c1ccccc1C(=O)O)c1ccc2ccccc2c1 (centres undefined)	i	i	i	i	nt	nt
FC(F)(F)C1=Nc2cccc3cccc(c23)N1	nt	nt	nt	28.3	32.1	12.3
COc1cc(O)c2c(=O)c3c(O)ccc(O)c3oc2c1	nt	nt	nt	22.1	i	i
CCCC(=O)NC(=S)Nc1nc(-c2ccc(OC)cc2)cs1	i	i	i	23.0	23.8	i
CC(=NO)c1cc(Br)c2cccc3c2c1CC3	nt	nt	nt	i	nt	nt
CCCCCCCCN1C(=O)[C@@H](CC(=O)NCc2ccccc2)C[C@@]2(C(=O)OC)C1=C[C@H](COCc1ccccc1)O[C@@H]2C	nt	nt	nt	i	nt	nt
Cc1cc(C)c(S(=O)(=O)n2nc(C)c(Br)c2C)c(C)c1	i	i	i	19	i	i
O=C(CCCn1c(=S)[nH]c2ccccc2c1=O)NC1CCCCC1	i	i	i	i	nt	nt
Cc1cc(OC(C)C(=O)NCCCN2CCOCC2)c2c(C)c(C)c(=O)oc2c1 (centres undefined)	i	i	i	i	nt	nt
CCn1c2ccccc2c2cc(NC(=O)c3ccc(Br)o3)ccc21	i	i	i	20.9	i	i
Cc1ccn(CC(=O)N2CCCC(N3CCN(Cc4ccc5c(c4)OCO5)CC3)C2)n1 (centres undefined)	i	i	i	i	nt	nt
COC(=O)CCn1[nH]c(=O)c2ccccc2c1=O	i	i	i	24.4	i	i
C1=CCC(CN2CCN(C3CCCCCC3)CC2)CC1 (centres undefined)	i	i	i	20	i	i
O=C(CCCNC(=O)c1ccc(Cl)cc1)Nc1ccccc1F	i	i	i	21	i	i
COCCNC(=O)C[C@H]1CC[C@H]2[C@@H](COc3ccc(NS(=O)(=O)c4ccc(Cl)cc4)cc3C(=O)N2C)O1	nt	nt	nt	i	nt	nt
O=C(NCc1cccnc1)c1ccccc1[N+](=O)[O-]	i	i	i	25.4	i	i
COc1cccc(C=NNC(=S)NC2CC3CCC2C3)c1O (centres undefined)	nt	nt	nt	26	31	7.8
S=C(NCCc1ccccc1)Nc1ncccn1	nt	nt	nt	19.6	i	i
O=[N+]([O-])c1ccccc1S(=O)(=O)NC1CCCCCCC1	i	i	i	i	nt	nt
